Source: ChEMBL document CHEMBL3871288, “Marine sponge alkaloids as a source of anti-bacterial adjuvants” (Bioorg Med Chem Lett, 2016)
pIC50: −log10 of the molar value.

Columns and labels:
Acinetobacter baumannii [1] = assay: Antibiofilm activity against Acinetobacter baumannii ATCC 19606 after 24 hrs by crystal violet staining based assay; type: functional; conditions: ATCC 19606, 24 h
Staphylococcus aureus [2] = assay: Potentiation of oxacillin-induced antibacterial activity against methicillin-resistant Staphylococcus aureus BAA-1556 assessed as oxacillin MIC at 10 uM measured after 16 to 18 hrs by serial dilution assay (reference value: 32 ug/ml); type: functional
Acinetobacter baumannii [3] = assay: Potentiation of meropenem-induced antibacterial activity against Acinetobacter baumannii AB5075 assessed as meropenem MIC at 10 uM measured after 16 to 18 hrs by serial dilution assay (reference value: 32 ug/ml); type: functional
Staphylococcus aureus [4] = assay: Potentiation of oxacillin-induced antibacterial activity against methicillin-resistant Staphylococcus aureus BAA-1556 assessed as oxacillin MIC at 5 uM measured after 16 to 18 hrs by serial dilution assay (reference value: 32 ug/ml); type: functional
Staphylococcus aureus [5] = assay: Antibiofilm activity against methicillin-resistant Staphylococcus aureus BAA-1685 after 24 hrs by crystal violet staining based assay; type: functional; conditions: BAA-1685, 24 h
Acinetobacter baumannii [6] = assay: Antibiofilm activity against Acinetobacter baumannii ATCC 19606 at 50 uM after 24 hrs by crystal violet staining based assay relative to control; type: functional; conditions: ATCC 19606, 24 h
Staphylococcus aureus [7] = assay: Potentiation of oxacillin-induced antibacterial activity against methicillin-resistant Staphylococcus aureus BAA-1556 assessed as oxacillin MIC at 50 uM measured after 16 to 18 hrs by serial dilution assay (reference value: 32 ug/ml); type: functional
Staphylococcus aureus [8] = assay: Potentiation of oxacillin-induced antibacterial activity against methicillin-resistant Staphylococcus aureus NE481 assessed as oxacillin MIC at 25 uM measured after 16 to 18 hrs by serial dilution assay (reference value: 1 ug/ml)
Staphylococcus aureus [9] = assay: Potentiation of oxacillin-induced antibacterial activity against methicillin-resistant Staphylococcus aureus BAA-1556 assessed as oxacillin MIC at 40 uM measured after 16 to 18 hrs by serial dilution assay (reference value: 32 ug/ml); type: functional
Staphylococcus aureus [10] = assay: Ratio of oxacillin MIC for methicillin-resistant Staphylococcus aureus BAA-1556 in presence of test compound to oxacillin MIC for methicillin-resistant Staphylococcus aureus harboring vraR mutant in presence of test compound; type: functional
Staphylococcus aureus [11] = assay: Potentiation of vancomycin-induced antibacterial activity against vancomycin intermediate Staphylococcus aureus ATCC 700699 assessed as vancomycin MIC at 25 uM measured after 16 to 18 hrs by serial dilution assay (reference value: 8 ug/ml); type: functional; conditions: Mu50
Outline: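 Vancomycin MIC was measured against vancomycin-intermediate S. aureus ATCC 700699 with the alkaloid co-dosed at a fixed concentration. Levels used across the series were 25 and 50 µM.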

Pseudomonas aeruginosa = assay: Antibiofilm activity against Pseudomonas aeruginosa PA14 after 24 hrs by crystal violet staining based assay; type: functional; conditions: PA14, 24 h
Staphylococcus aureus [12] = assay: Potentiation of oxacillin-induced antibacterial activity against methicillin-resistant Staphylococcus aureus BAA-1556 assessed as oxacillin MIC at 25 uM measured after 16 to 18 hrs by serial dilution assay (reference value: 32 ug/ml); type: functional
Acinetobacter baumannii [13] = assay: Antibiofilm activity against Acinetobacter baumannii ATCC 19606 at 100 uM after 24 hrs by crystal violet staining based assay relative to control; type: functional; conditions: ATCC 19606, 24 h
Staphylococcus aureus [14] = assay: Potentiation of oxacillin-induced antibacterial activity against methicillin-resistant Staphylococcus aureus harboring vraR mutant assessed as oxacillin MIC at 25 uM measured after 16 to 18 hrs by serial dilution assay; type: functional
Staphylococcus aureus [15] = assay: Potentiation of vancomycin-induced antibacterial activity against vancomycin intermediate Staphylococcus aureus ATCC 700699 assessed as vancomycin MIC at 50 uM measured after 16 to 18 hrs by serial dilution assay (reference value: 8 ug/ml); type: functional; conditions: Mu50

Row | Structure (SMILES) | pIC50 (Acinetobacter baumannii [1]) | MIC (Staphylococcus aureus [2]) [µg/mL] | MIC (Acinetobacter baumannii [3]) [µg/mL] | MIC (Staphylococcus aureus [4]) [µg/mL] | pIC50 (Staphylococcus aureus [5]) | inhibition at 50 µM (Acinetobacter baumannii [6]) [%] | MIC (Staphylococcus aureus [7]) [µg/mL] | MIC (Staphylococcus aureus [8]) [µg/mL] | MIC (Staphylococcus aureus [9]) [µg/mL] | Ratio (Staphylococcus aureus [10]) | MIC (Staphylococcus aureus [11]) [µg/mL] | pIC50 (Pseudomonas aeruginosa) | MIC (Staphylococcus aureus [12]) [µg/mL] | inhibition at 100 µM (Acinetobacter baumannii [13]) [%] | MIC (Staphylococcus aureus [14]) [µg/mL] | MIC (Staphylococcus aureus [15]) [µg/mL]
1 | Nc1ncc([C@@H]2[C@@H](CNC(=O)c3cc(Br)c(Br)[nH]3)[C@H](CNC(=O)c3cc(Br)c(Br)[nH]3)[C@H]2c2cnc(N)[nH]2)[nH]1 | < 4.30 | 2 | 8 | 8 | 4.82 | 48 |  |  |  |  |  |  |  |  |  | 
2 | Nc1ncc(/C=C/CNC(=O)c2cc(Br)c(Br)[nH]2)[nH]1 [OROIDIN] | < 4.00 |  |  |  | 4.11 |  | 0.5 | 0.5 | 2 | 4 | 4 | 3.78 | 8 | 29 | 2 | 2
3 | Nc1nc([C@@H]2c3[nH]c(N)nc3C[C@H](CNC(=O)c3cc(Br)c[nH]3)[C@H]2CNC(=O)c2cc(Br)c(Br)[nH]2)c[nH]1 [BROMOAGELIFERIN] | 4.55 | 2 | 8 | 16 | 4.97 |  |  |  |  |  |  |  |  |  |  | 
4 | Nc1ncc([C@@H]2[C@@H](CNC(=O)c3cc(Br)c[nH]3)[C@H](CNC(=O)c3cc(Br)c[nH]3)[C@H]2c2cnc(N)[nH]2)[nH]1 | 4.52 |  |  |  | 4.42 |  |  |  |  |  |  |  |  |  |  | 
